miR-122 sensor: blocks miR-122 activity in Huh7 sensor cells; Huh7 miR-122 Renilla luciferase sensor, 48 h; neutral wells = 0, positive control = 100; AID 602342; activation (reporter increase), % at 12.5 µM; actives 0.3% (n = 340,000);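 active = mean replicate activation score at least 90 and every replicate individually at or above 90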;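 note: higher luciferase means less miR-122 activity so hits act as miR-122 inhibitors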
FGF22 binding: shifts melting point of recombinant human FGF22; activity (Tm shift, normalised), % at 9.99 µM; Q9HCT0; actives 1.5% (n = 340,000); recombinant FGF22 thermal shift, SYPRO orange fluorescence; percent of sucrose octasulfate shift, DMSO zero;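 active = mean Tm shift, scaled 0 neutral to 100 positive control, at about 1.3% or above, every replicate too, limit read from the data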
E-sel inducer: E-selectin induction on HUVECs. HUVEC E-selectin immunofluorescence imaging; normalized: neutral wells 0, TNF-alpha wells 100. activation, % at 7.58 µM. actives 0.37% (n = 260,000);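 active = mean E-selectin-positive cell signal at least 10% of the positive control, reached in at least 60% of replicates, without over 20% cell loss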
Target sequence (P16581 whole entry, looked up): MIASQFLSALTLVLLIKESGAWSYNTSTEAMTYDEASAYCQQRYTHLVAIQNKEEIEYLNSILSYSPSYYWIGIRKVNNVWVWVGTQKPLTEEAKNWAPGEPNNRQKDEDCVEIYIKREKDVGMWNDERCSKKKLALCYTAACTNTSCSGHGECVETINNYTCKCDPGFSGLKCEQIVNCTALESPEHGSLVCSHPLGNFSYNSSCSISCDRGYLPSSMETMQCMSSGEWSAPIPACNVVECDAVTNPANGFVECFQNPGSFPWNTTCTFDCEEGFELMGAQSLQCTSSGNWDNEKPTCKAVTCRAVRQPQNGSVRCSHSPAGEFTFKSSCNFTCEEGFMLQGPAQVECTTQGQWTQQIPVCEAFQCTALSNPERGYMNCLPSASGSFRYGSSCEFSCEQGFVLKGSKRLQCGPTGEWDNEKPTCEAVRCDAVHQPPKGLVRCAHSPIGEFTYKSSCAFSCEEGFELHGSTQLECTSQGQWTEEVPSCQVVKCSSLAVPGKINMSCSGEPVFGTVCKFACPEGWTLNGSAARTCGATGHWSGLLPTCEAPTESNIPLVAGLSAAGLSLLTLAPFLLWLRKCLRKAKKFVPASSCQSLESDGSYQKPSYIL
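Material: HUVEC primary endothelial cells; Amount: 3,000 cells per well; Dosing: single concentration; Medium: EGM-2 growth medium on 0.1% gelatin-coated wells; Read-out basis: percent E-selectin-positive cells; Signal: immunofluorescence imaging; Control set: TNF-alpha, DMSO.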
S100A4 MyoIIA: S100A4-myosin IIA interaction inhibition; P26447; S100A4/TAMRA-MyoIIA peptide fluorescence polarization; inhibition, % at 10.7 µM; actives 0.14% (n = 360,000); AID 652163;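 active = mean inhibition of at least 70% across replicates, with every replicate also reaching that level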
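Material: human S100A4 monomer with TAMRA-labelled myosin IIA peptide; buffer or medium: HEPES pH 7.2 with CaCl2, KCl, NaCl, DTT, Triton; compound dosing: one concentration per compound; schedule: 5 min incubation before reading; benchmarks: neutral control DMSO, positive control TFP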
SIRT5 inh: sirtuin-5 (human) deacylase inhibition; Q9NXA8; Purified SirT5, succinyl-peptide AMC, trypsin-coupled fluorescence; inhibition, % at 15 µM; actives 1.1% (n = 330,000); AID 652115; in the data active = inhibition above about 15%
* = called active by the depositor; / = no result given; ! = not confirmed by another sample; [ ] = remark or other dose. Shown are actives, neighbours in structure and some others; about 2.5% of the full set was active somewhere.

SMILES	miR-122 sensor	FGF22 binding	E-sel inducer	S100A4 MyoIIA	SIRT5 inh
CCOCCOC(=O)C(C)Oc1ccc(Oc2ncc(Cl)cc2Cl)cc1 (stereo not given)	-1	0	/	-3	/
CCCN1[C@@H]2Cn3c(ccc(C4=CCCCC4)c3=O)[C@H]1[C@@H](C(=O)N1CCOCC1)[C@@H]2CO	-1[16.7 µM]	0	0	11	-9
Cc1cc(-c2nnc(SCC(=O)c3ccc4c(c3)OCCO4)o2)no1	4	44*	/	-4	3
COc1cccc(NC(=O)N(C)C[C@H]2Oc3cc(C#Cc4ccccc4)ccc3S(=O)(=O)N([C@H](C)CO)C[C@@H]2C)c1	27[16.7 µM]	0	1	0	12
O=C(C[C@@H]1CC[C@@H](NC(=O)CC2CC2)[C@@H](CO)O1)NCc1ccc(Cl)cc1	/	0	0	-4	-1
CO[C@@H]1CN(C)C(=O)c2cc(NC(=O)c3ccccc3)ccc2OC[C@H](C)NC[C@@H]1C	-10[16.7 µM]	0	2	8	2
COc1ccc(CC(=O)NNC(=O)CCc2ccccc2)cc1OC	/	43*	/	1	-6
CN1CCC(OC2c3ccccc3CCc3ccccc32)CC1	/	0	0	2	/
C/C(=N/NC(=O)CNC(=O)c1cccnc1)c1ccc(Cl)cc1	/	0	/	-4	2
CCOC(=O)c1cc(S(=O)(=O)Nc2cccc(OC)c2)cn1C	132*	0	/	0	-2
Cc1ccc(S(=O)(=O)Nc2cccc3c2O[C@H](CN(C)C(=O)Nc2cccc4ccccc24)[C@@H](C)CN([C@H](C)CO)C3=O)cc1	6[16.7 µM]	/	0	/	/
COc1ccc(C2CC(c3ccc4ccccc4c3)=NN2C(=O)CNC2CCCCC2)cc1 (stereo not given)	/	0	0	1	-2
C[C@@H]1CN([C@@H](C)CO)C(=O)c2cc(NC(=O)NC3CCCCC3)ccc2O[C@@H](C)CCCCO[C@H]1CN(C)C(=O)c1ccccc1	1[16.7 µM]	0	0	9	12
CCN(CC)C(=O)c1ccc(/C=C/c2c[nH]c3ccccc23)[n+](C)c1	-3	/	/	/	/
COC(=O)c1ccc(N2C(=O)CC(SCC(=O)Nc3ccc(OC)cc3)C2=O)cc1 (stereo not given)	/	0	58*	18	2
COc1ccc(NC(=O)Nc2ccc3c(c2)C(=O)N([C@H](C)CO)C[C@@H](C)[C@@H](CN(C)Cc2ccncc2)O3)cc1	9[16.7 µM]	0	5	0	-2
Cc1ccc(S(=O)(=O)Nc2ccc3c(c2)CC(=O)N([C@@H](C)CO)C[C@H](C)[C@@H](CN(C)Cc2ccc(-c4ccccc4)cc2)O3)cc1	-25[16.7 µM]	0	0	11	19*
CCCNC(=O)C[C@@H]1CC[C@@H]2[C@H](COc3ccc(NC(=O)c4cccc(C(F)(F)F)c4)cc3C(=O)N2C)O1	1[16.7 µM]	0	0	-22	-4
C[C@H]1CN([C@@H](C)CO)C(=O)c2cc(NC(=O)C3CCCCC3)ccc2O[C@H]1CN(C)Cc1ccc(-c2ccccc2)cc1	-6[16.7 µM]	0	0	8	40*!
CCN1C(=O)[C@H]2[C@@H](c3ccccc3)N[C@]3(CCCN(Cc4ccccc4)C3=O)[C@H]2C1=O	-5	0	0	-1	24*
CCOC(=O)c1ccc(NC(=O)N2CCN(C(=O)C3CCCO3)CC2)cc1 (stereo not given)	/	43*	/	-4	-3
CC1=CC(C)(C)NC(=S)N1c1ccc([N+](=O)[O-])cc1	-6	43*	0	0	/
COc1ccc(-n2nc(C(N)=O)c(O)cc2=O)cc1	-1	0	/	1	-6
COc1ccc(NC(=O)CSc2nccn2C)cc1S(N)(=O)=O	/	2.4*	4	2	-3
O=C(O)CSc1nnc(Nc2ccccc2)n1-c1ccccc1	/	44*	/	-1	1
SMILES	miR-122 sensor	FGF22 binding	E-sel inducer	S100A4 MyoIIA	SIRT5 inh
C[C@@H]1CCCCO[C@H](CN(C)C)[C@H](C)CN([C@H](C)CO)C(=O)c2cc(N(C)C)ccc2O1	1[16.7 µM]	/	0	/	/
Cc1ccc(S(=O)(=O)Nc2ccc3c(c2)C(=O)N([C@@H](C)CO)C[C@H](C)[C@@H](CN(C)Cc2ccc(C(F)(F)F)cc2)OCCCC[C@H](C)O3)cc1	-9[16.7 µM]	0	/	-3	23*
CCCCCCSc1cc(-c2nc3cnccn3c2NCCCC)ccc1OC	14	/	/	-31	27*
O=S(=O)(Nc1ccccc1)c1ccc(-c2cnc(C3CC3)o2)cc1	159*	0	2	-3	3
COc1ccc(CNC(=O)C2CC(O)CN2C(=O)Nc2ccccc2)cc1 (stereo not given)	2	0	0	-2	-5
C=CCNC(=S)N/N=C/c1cccc([N+](=O)[O-])c1	-1	43*	-1	1	0
CC(=C/c1ccc(C(C)C)cc1)/C=N/NC(=O)c1ccncc1	-6	43*	/	1	2
Cc1ccc(-c2ccc3c(c2)O[C@H](CN(C)C(=O)CC2CC2)[C@H](C)CN([C@H](C)CO)S3(=O)=O)cc1	-40[16.7 µM]	0	-2	10	4
CC(C)Cc1cc(C(=O)N2CCC(N3CCC(C(=O)NC4CC4)CC3)CC2)n[nH]1	-3	0	/	-9	17*
O=C(O)CNS(=O)(=O)/C=C/c1ccccc1	-3	1	/	-3	-3
COc1ccc(NC(=O)N[C@H]2CC[C@@H](CC(=O)NCc3ccccn3)O[C@@H]2CO)cc1	2[16.7 µM]	0	0	2	2
COc1ccc2c3c(n(C)c2c1)[C@H](CO)N(C(=O)C1CCCC1)CC31CN(C(=O)CC2CC2)C1	/	0	0	6	-4
CC[n+]1c(/C=C/c2c[nH]c3ccccc23)ccc2cc(C)ccc21	/	0	/	129*	12
O=C(C[C@@H]1CC[C@@H]2[C@H](COC[C@H](O)CN2CCc2ccccc2)O1)NCc1ccc(Oc2ccccc2)cc1	-11[16.7 µM]	0	0	4	6
COc1cc(Cl)c(C)cc1NC(=O)CCN1C(=O)NC(C)(C)C1=O	-6	43*	0	-9	-1
c1ccc(Cn2c(NCc3ccncc3)nc3ccccc32)cc1	/	0	/	0	2
O=C(C[C@@H]1C=C[C@@H](NC(=O)c2cccc(F)c2)[C@H](CO)O1)NCc1ccc(Oc2ccccc2)cc1	/	0	0	7	0
S=c1[nH]c(-c2ccccc2)cs1	/	0	0	-3	-1
O=C(CN1c2ccccc2Sc2ccccc21)NNC(=O)Nc1cccc(Cl)c1	113*	0	/	3	-1
O=S(=O)(/N=C(/Nc1nc2ccccc2s1)c1ccccc1)c1ccc(F)cc1	7	/	/	-4	-1
Nc1ncc(-c2ccccc2)c(-c2ccc(O)cc2O)n1	32	-1	/	2	1
Cc1ccc(CN2CCN(Cc3ccc4c(c3)OCCO4)CC2CCO)cc1 (stereo not given)	/	0	15	-17	-6
CC1CCN(CC(=O)c2cccs2)CC1	/	44*	/	0	1
